Laboratory results taken from ChEMBL document CHEMBL5108008, “Drug screening approach against mycobacterial fatty acyl-AMP ligase FAAL32 renews the interest of the salicylanilide pharmacophore in the fight against tuberculosis” (Bioorg Med Chem, 2022).
pIC50: −log10 of the molar value. Values after ≈ are worked out from the molar mass of the structure shown. Where a name gives a salt, the structure may show the parent alone.

What was measured:
[1] = system: Mycobacterium tuberculosis; experiment: Antimicrobial activity against Mycobacterium tuberculosis H37Rv incubated for 24 hrs and measured by MTT assay; type: functional
Method in brief: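 Pellicle-grown Mtb bacilli were vortexed with glass beads, clumps removed by slow spin, and set to A600 0.1 in 7H9/0.2% glycerol. 2 µL compound in DMSO (1 mM, or 2-fold serial dilutions) went into 100 µL broth with 100 µL bacteria. Plates ran 6 d at 37 °C, then MTT (1 mg/mL) for 24 h, SDS solubilisation and A570. MIC was the lowest concentration inhibiting growth versus the untreated control.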

[2] = biological target: T1, Long-chain-fatty-acid--AMP ligase FadD32 (Mycobacterium tuberculosis (strain ATCC 25618 / H37Rv)) (UniProt O53580); experiment: Binding affinity to Mycobacterium tuberculosis FAAL32 assessed as change in melting temperature at 2.5 uM by NanoDSF assay
T1 sequence (whole entry): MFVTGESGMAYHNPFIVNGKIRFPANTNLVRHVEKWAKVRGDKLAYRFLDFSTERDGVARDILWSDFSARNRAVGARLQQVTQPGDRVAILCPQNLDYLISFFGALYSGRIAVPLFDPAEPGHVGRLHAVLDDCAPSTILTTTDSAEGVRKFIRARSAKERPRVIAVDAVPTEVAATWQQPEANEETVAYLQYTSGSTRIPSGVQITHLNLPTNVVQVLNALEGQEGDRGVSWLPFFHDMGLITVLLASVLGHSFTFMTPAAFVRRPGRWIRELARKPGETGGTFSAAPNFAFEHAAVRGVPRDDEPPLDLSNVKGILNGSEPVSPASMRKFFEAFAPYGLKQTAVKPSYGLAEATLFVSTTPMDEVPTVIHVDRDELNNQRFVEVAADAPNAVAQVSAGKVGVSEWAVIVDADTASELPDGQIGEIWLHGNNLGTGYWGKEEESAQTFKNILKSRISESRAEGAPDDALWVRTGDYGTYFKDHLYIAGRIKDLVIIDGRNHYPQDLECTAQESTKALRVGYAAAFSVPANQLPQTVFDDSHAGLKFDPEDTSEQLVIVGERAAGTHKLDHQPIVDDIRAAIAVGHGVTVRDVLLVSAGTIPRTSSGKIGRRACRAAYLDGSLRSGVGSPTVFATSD
Method in brief: (§1)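 nanoDSF used 0.5 µM purified FAAL32 with ligand at 0.5–10 µM in 50 mM HEPES pH 7.5, 500 mM NaCl, 5% DMSO. Samples sat 5 min at RT, then were heated 20–70 °C at 1 °C/min. Tm came from the F350/F330 fluorescence ratio; the DMSO-only protein was the reference.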

[3] = biological target: T2, Long-chain-fatty-acid--AMP ligase FadD32 (Mycobacterium tuberculosis (strain ATCC 25618 / H37Rv), UniProt O53580); experiment: Inhibition of Mycobacterium tuberculosis FAAL32 using AMPC12 as substrate incubated for 50 mins and measured by spectrophotometric assay
T2 sequence (O53580 whole entry): T1 sequence (whole entry)
Method in brief: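 Purified Mtb FAAL32 was run with lauric acid and ATP in HEPES pH 7.5, MgCl2, DTT and detergent. Pyrophosphatase coupling converted released PPi to Pi, read after 50 min as A630 with a phosphate colour reagent against a Pi calibration curve. Compounds (final 0.5–66 µM, DMSO) were added before the enzyme. IC50 came from a sigmoidal fit of percent inhibition.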

[4] = biological target: T1, Long-chain-fatty-acid--AMP ligase FadD32 (Mycobacterium tuberculosis (strain ATCC 25618 / H37Rv)); experiment: Binding affinity to Mycobacterium tuberculosis FAAL32 assessed as change in melting temperature at 5 uM by NanoDSF assay; method in brief: as §1

Compound	MIC [1]	further results
CCCCCCCCCCCCCCCC[N+](C)(C)CCN(Cc1ccc(OC)cc1)c1ncccn1 [THONZONIUM BROMIDE]	> 1 µM	–
VERTEPORFIN	> 1 µM	–
CCCCC(CC)CNC(=N)NC(=N)NCCCCCCNC(=N)NC(=N)NCC(CC)CCCC (stereo unspecified) [ALEXIDINE DIHYDROCHLORIDE]	> 1 µM	–
O=C(Nc1ccc(Oc2ccc(Cl)cc2)c(Cl)c1)c1cc(I)cc(I)c1O [RAFOXANIDE]	0.08 µM (≈ 0.0501 µg/mL)	ΔTm [2]: 2.7 °C
O=C(Nc1cc(Cl)cc(Cl)c1O)c1c(O)c(Cl)cc(Cl)c1Cl [OXYCLOZANIDE]	0.32 µM (≈ 0.128 µg/mL)	–
Clc1ccc(COC(Cn2ccnc2)c2ccc(Cl)cc2Cl)c(Cl)c1 (stereo unspecified) [MICONAZOLE]	> 1 µM	–
Cc1cc(C(C#N)c2ccc(Cl)cc2)c(Cl)cc1NC(=O)c1cc(I)cc(I)c1O (stereo unspecified) [CLOSANTEL]	0.08 µM (≈ 0.053 µg/mL)	pIC50 [3]: 5.11; ΔTm [4]: 2.7 °C
O=C(O)c1cn(C2CC2)c2cc(N3CCNCC3)c(F)cc2c1=O [CIPROFLOXACIN]	1.25 µM (≈ 0.414 µg/mL)	–
Oc1c(Cl)cc(Cl)c(Cl)c1Cc1c(O)c(Cl)cc(Cl)c1Cl [HEXACHLOROPHENE]	0.08 µM (≈ 0.0326 µg/mL)	–
NNC(=O)c1ccncc1 [ISONIAZID]	0.6 µM (≈ 0.0823 µg/mL)	–
CC(=O)Oc1ccccc1C(=O)Nc1ncc([N+](=O)[O-])s1 [NITAZOXANIDE]	10 µM (≈ 3.07 µg/mL)	–
CC(C)(O)c1ccccc1CC[C@@H](SCC1(CC(=O)O)CC1)c1cccc(/C=C/c2ccc3ccc(Cl)cc3n2)c1 [MONTELUKAST]	> 1 µM	–
O=C(Nc1ccc([N+](=O)[O-])cc1Cl)c1cc(Cl)ccc1O [NICLOSAMIDE]	< 0.4 µM	–
